Laboratory results taken from ChEMBL document CHEMBL4257484, “Membrane-active antimicrobial poly(amino-modified alkyl) β-cyclodextrins synthesized via click reactions” (Medchemcomm, 2018).
In brackets after ≈: the same amount, converted by molar mass.

Legend:
[1] = test system: Staphylococcus aureus; experiment: Antibacterial activity against Staphylococcus aureus FDA 209P assessed as decrease in cell viability after 30 mins by colony counting method; type: functional; details: 0.5 h
Summary of the method: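 S. aureus washed twice and suspended at 2 × 10^9 cells per cm3 in 100 mM choline chloride/50 mM Mops-Tris, pH 7.2. Exposed to CD at 37 °C for 30 min. An aliquot was diluted in physiological saline, plated on polypeptone/yeast extract/NaCl agar and incubated overnight at 37 °C. Viability was taken from colony counts; LC50 is the concentration giving 50% viability.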

[2] = test system: Staphylococcus aureus; experiment: Induction of membrane disruption in methicillin-sensitive Staphylococcus aureus FDA 209P assessed as increase in K+ efflux after 30 mins; type: functional; details: 0.5 h, read-out: ED50 (the source's name)
Summary of the method: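 S. aureus washed twice and suspended at 2 × 10^9 cells per cm3 in 100 mM choline chloride/50 mM Mops-Tris, pH 7.2, then exposed to compound at 37 °C for 30 min. Released K+ was measured in the centrifuged supernatant with a K+-selective electrode. Melittin (10 µM) defined 100% efflux, and ED50 is the concentration giving 50% efflux.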

[3] = test system: Enterococcus faecalis; experiment: Antibacterial activity against drug-resistant Enterococcus faecalis MS29030 after 18 to 20 hrs by agar dilution method; type: functional
Summary of the method: (§1)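 Agar dilution per CLSI. Overnight broth cultures were diluted 100-fold, and one loopful (about 10^5 to 10^4 CFU) was spotted onto agar plates containing the CD. Growth was scored after 18–20 h at 37 °C. MIC values are in µM.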

[4] = test system: Salmonella typhimurium; experiment: Antibacterial activity against drug-sensitive Salmonella typhimurium LT2 after 20 hrs by liquid microdilution method; type: functional, Salmonella enterica subsp. enterica serovar Typhimurium; details: Salmonella enterica, LT2, 20 h
Summary of the method: (§2)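 Two-fold serial dilutions of compound in Mueller–Hinton broth, inoculated with 1 × 10^4 cells and cultured at 37 °C for 20 h in microtiter wells.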

[5] = test system: Streptococcus agalactiae; experiment: Antibacterial activity against drug-resistant Streptococcus agalactiae B1 after 18 to 20 hrs by agar dilution method; type: functional; summary of the method: as §1
[6] = test system: Bacillus subtilis; experiment: Antibacterial activity against drug-sensitive Bacillus subtilis 168 after 20 hrs by liquid microdilution method; type: functional; details: subsp. subtilis str. 168, 20 h; summary of the method: as §2
[7] = test system: Enterococcus faecalis; experiment: Antibacterial activity against vancomycin-resistant Enterococcus faecalis MS29016 after 18 to 20 hrs by agar dilution method; type: functional; summary of the method: as §1
[8] = test system: Staphylococcus aureus; experiment: Antibacterial activity against methicillin-sensitive Staphylococcus aureus FDA 209P after 20 hrs by liquid microdilution method; type: functional; summary of the method: as §2
[9] = Lipophilicity, log P of the compound; type: physicochemical; details: octanol/water
[10] = Hemolytic activity in rabbit RBC at 5 uM after 20 mins relative to control; type: ADME, cell-based, Oryctolagus cuniculus, Erythrocyte; details: rabbit red blood cells (erythrocytes), read-out: Activity
Summary of the method: (§3)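 Rabbit erythrocytes suspended in 150 mM NaCl/10 mM Hepes-NaOH, pH 7.4, at 0.5% hematocrit (final) and incubated with compound at 37 °C. The table footnote gives 20 min; the methods section gives 30 min. Hemolysis was read as absorbance at 540 nm, with 50 µM lysolecithin defining 100% hemolysis.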

[11] = Hemolytic activity in rabbit RBC at 2 uM after 20 mins relative to control; type: ADME, cell-based, Oryctolagus cuniculus, Erythrocyte; details: rabbit red blood cells (erythrocytes), read-out: Activity; summary of the method: as §3
[12] = test system: Pseudomonas aeruginosa; experiment: Antibacterial activity against drug-sensitive Pseudomonas aeruginosa PAO1 after 20 hrs by liquid microdilution method; type: functional; details: PAO1, 20 h; summary of the method: as §2
[13] = test system: Escherichia coli; experiment: Antibacterial activity against drug-sensitive Escherichia coli K-12 W3110 after 20 hrs by liquid microdilution method; type: functional; details: K-12 substr. W3110, 20 h; summary of the method: as §2
[14] = test system: Enterococcus faecium; experiment: Antibacterial activity against drug-resistant Enterococcus faecium MS29120 after 18 to 20 hrs by agar dilution method; type: functional; summary of the method: as §1
[15] = Hemolytic activity in rabbit RBC at 10 uM after 20 mins relative to control; type: ADME, cell-based, Oryctolagus cuniculus, Erythrocyte; details: rabbit red blood cells (erythrocytes), read-out: Activity; summary of the method: as §3
[16] = Hemolytic activity in rabbit RBC at 50 uM after 20 mins relative to control; type: ADME, cell-based, Oryctolagus cuniculus, Erythrocyte; details: rabbit red blood cells (erythrocytes), read-out: Activity; summary of the method: as §3
[17] = Hemolytic activity in rabbit RBC at 20 uM after 20 mins relative to control; type: ADME, cell-based, Oryctolagus cuniculus, Erythrocyte; details: rabbit red blood cells (erythrocytes), read-out: Activity; summary of the method: as §3
[18] = test system: Staphylococcus aureus; experiment: Antibacterial activity against methicillin-resistant Staphylococcus aureus MS29202 after 18 to 20 hrs by agar dilution method; type: functional; summary of the method: as §1
[19] = Hemolytic activity in rabbit RBC at 1 uM after 20 mins relative to control; type: ADME, cell-based, Oryctolagus cuniculus, Erythrocyte; details: rabbit red blood cells (erythrocytes), read-out: Activity; summary of the method: as §3

SMILES | LC50 [1] | EC50 [2] | MIC [3] | MIC [4] | MIC [5] | MIC [6] | MIC [7] | MIC [8] | logP [9] | hemolysis at 20 min, 5 µM [10] | hemolysis at 20 min, 2 µM [11] | MIC [12] | MIC [13] | MIC [14] | hemolysis at 20 min, 10 µM [15] | hemolysis at 20 min, 50 µM [16] | hemolysis at 20 min, 20 µM [17] | MIC [18] | hemolysis at 20 min, 1 µM [19]
OC[C@H]1O[C@@H]2O[C@H]3[C@H](O)[C@@H](O)[C@@H](O[C@H]4[C@H](O)[C@@H](O)[C@@H](O[C@H]5[C@H](O)[C@@H](O)[C@@H](O[C@H]6[C@H](O)[C@@H](O)[C@@H](O[C@H]7[C@H](O)[C@@H](O)[C@@H](O[C@H]8[C@H](O)[C@@H](O)[C@@H](O[C@H]1[C@H](O)[C@H]2O)O[C@@H]8CO)O[C@@H]7CO)O[C@@H]6CO)O[C@@H]5CO)O[C@@H]4CO)O[C@@H]3CO [BETADEX] | > 50 µM | > 50 µM |  |  |  |  |  |  |  |  |  |  |  |  |  |  |  |  | 
CCCCNCc1cn(C[C@H]2O[C@@H]3O[C@H]4[C@H](O)[C@@H](O)[C@@H](O[C@H]5[C@H](O)[C@@H](O)[C@@H](O[C@H]6[C@H](O)[C@@H](O)[C@@H](O[C@H]7[C@H](O)[C@@H](O)[C@@H](O[C@H]8[C@H](O)[C@@H](O)[C@@H](O[C@H]9[C@H](O)[C@@H](O)[C@@H](O[C@H]2[C@H](O)[C@H]3O)O[C@@H]9Cn2cc(CNCCCC)nn2)O[C@@H]8Cn2cc(CNCCCC)nn2)O[C@@H]7Cn2cc(CNCCCC)nn2)O[C@@H]6Cn2cc(CNCCCC)nn2)O[C@@H]5Cn2cc(CNCCCC)nn2)O[C@@H]4Cn2cc(CNCCCC)nn2)nn1 | > 50 µM | > 50 µM | > 44 µM | > 44 µM | > 44 µM | 11 µM (≈ 23 µg/mL) | > 44 µM | 11 to 22 µM (≈ 23 to 45.9 µg/mL) | -0.9 | 0% | 0% | > 44 µM | > 44 µM | > 44 µM | 0% | 0% | 0% | > 44 µM | 0%
CC(C)CCCNCc1cn(C[C@H]2O[C@@H]3O[C@H]4[C@H](O)[C@@H](O)[C@@H](O[C@H]5[C@H](O)[C@@H](O)[C@@H](O[C@H]6[C@H](O)[C@@H](O)[C@@H](O[C@H]7[C@H](O)[C@@H](O)[C@@H](O[C@H]8[C@H](O)[C@@H](O)[C@@H](O[C@H]9[C@H](O)[C@@H](O)[C@@H](O[C@H]2[C@H](O)[C@H]3O)O[C@@H]9Cn2cc(CNCCCC(C)C)nn2)O[C@@H]8Cn2cc(CNCCCC(C)C)nn2)O[C@@H]7Cn2cc(CNCCCC(C)C)nn2)O[C@@H]6Cn2cc(CNCCCC(C)C)nn2)O[C@@H]5Cn2cc(CNCCCC(C)C)nn2)O[C@@H]4Cn2cc(CNCCCC(C)C)nn2)nn1 |  |  | > 42 µM | 10 µM (≈ 22.8 µg/mL) | 5 µM (≈ 11.4 µg/mL) | 3 µM (≈ 6.85 µg/mL) | 42 µM (≈ 96 µg/mL) | 3 to 10 µM (≈ 6.85 to 22.8 µg/mL) | -0.15 | 7% | 5% | 5 µM (≈ 11.4 µg/mL) | 10 µM (≈ 22.8 µg/mL) | 10 µM (≈ 22.8 µg/mL) | 15% | 56% | 23% | 21 µM (≈ 48 µg/mL) | 5%
O[C@@H]1[C@@H](O)[C@H]2O[C@H]3[C@H](O)[C@@H](O)[C@@H](O[C@H]4[C@H](O)[C@@H](O)[C@@H](O[C@H]5[C@H](O)[C@@H](O)[C@@H](O[C@H]6[C@H](O)[C@@H](O)[C@@H](O[C@H]7[C@H](O)[C@@H](O)[C@@H](O[C@H]8[C@H](O)[C@@H](O)[C@@H](O[C@@H]1[C@@H](Cn1cc(CNCC9CCC9)nn1)O2)O[C@@H]8Cn1cc(CNCC2CCC2)nn1)O[C@@H]7Cn1cc(CNCC2CCC2)nn1)O[C@@H]6Cn1cc(CNCC2CCC2)nn1)O[C@@H]5Cn1cc(CNCC2CCC2)nn1)O[C@@H]4Cn1cc(CNCC2CCC2)nn1)O[C@@H]3Cn1cc(CNCC2CCC2)nn1 |  |  | > 43 µM | > 43 µM | > 43 µM | 3 µM (≈ 6.52 µg/mL) | > 43 µM | 5 to 11 µM (≈ 10.9 to 23.9 µg/mL) | -1 | 0% | 0% | > 43 µM | > 43 µM | > 43 µM | 0% | 0% | 0% | > 43 µM | 0%
NC(CC1CCCCC1)c1cn(C[C@H]2O[C@@H]3O[C@H]4[C@H](O)[C@@H](O)[C@@H](O[C@H]5[C@H](O)[C@@H](O)[C@@H](O[C@H]6[C@H](O)[C@@H](O)[C@@H](O[C@H]7[C@H](O)[C@@H](O)[C@@H](O[C@H]8[C@H](O)[C@@H](O)[C@@H](O[C@H]9[C@H](O)[C@@H](O)[C@@H](O[C@H]2[C@H](O)[C@H]3O)O[C@@H]9Cn2cc(C(N)CC3CCCCC3)nn2)O[C@@H]8Cn2cc(C(N)CC3CCCCC3)nn2)O[C@@H]7Cn2cc(C(N)CC3CCCCC3)nn2)O[C@@H]6Cn2cc(C(N)CC3CCCCC3)nn2)O[C@@H]5Cn2cc(C(N)CC3CCCCC3)nn2)O[C@@H]4Cn2cc(C(N)CC3CCCCC3)nn2)nn1 (some centres undefined) |  |  | 40 µM (≈ 94.8 µg/mL) | 10 µM (≈ 23.7 µg/mL) | 20 µM (≈ 47.4 µg/mL) | 3 µM (≈ 7.11 µg/mL) | 20 µM (≈ 47.4 µg/mL) | 10 µM (≈ 23.7 µg/mL) | -0.35 | 89% | 31% | 20 µM (≈ 47.4 µg/mL) | 10 µM (≈ 23.7 µg/mL) | 20 µM (≈ 47.4 µg/mL) | 107% | 118% | 117% | 20 µM (≈ 47.4 µg/mL) | 13%
CCCC(C)CCNCc1cn(C[C@H]2O[C@@H]3O[C@H]4[C@H](O)[C@@H](O)[C@@H](O[C@H]5[C@H](O)[C@@H](O)[C@@H](O[C@H]6[C@H](O)[C@@H](O)[C@@H](O[C@H]7[C@H](O)[C@@H](O)[C@@H](O[C@H]8[C@H](O)[C@@H](O)[C@@H](O[C@H]9[C@H](O)[C@@H](O)[C@@H](O[C@H]2[C@H](O)[C@H]3O)O[C@@H]9Cn2cc(CNCCC(C)CCC)nn2)O[C@@H]8Cn2cc(CNCCC(C)CCC)nn2)O[C@@H]7Cn2cc(CNCCC(C)CCC)nn2)O[C@@H]6Cn2cc(CNCCC(C)CCC)nn2)O[C@@H]5Cn2cc(CNCCC(C)CCC)nn2)O[C@@H]4Cn2cc(CNCCC(C)CCC)nn2)nn1 (some centres undefined) |  |  | > 40 µM | 10 µM (≈ 23.8 µg/mL) | 20 µM (≈ 47.7 µg/mL) | 10 µM (≈ 23.8 µg/mL) | 40 µM (≈ 95.3 µg/mL) | 3 to 20 µM (≈ 7.15 to 47.7 µg/mL) | 0.27 | 73% | 30% | 10 µM (≈ 23.8 µg/mL) | 5 µM (≈ 11.9 µg/mL) | 20 µM (≈ 47.7 µg/mL) | 99% | 119% | 108% | 40 µM (≈ 95.3 µg/mL) | 10%
